Columns and labels:
[1] = molecular target: T1, Bcl-2-related protein A1 (Homo sapiens, UniProt Q16548); test: Inhibition of N-terminal FITC BH3 peptide binding to GST-tagged Bfl1 by fluorescence polarization assay
T1 sequence (Q16548 whole entry): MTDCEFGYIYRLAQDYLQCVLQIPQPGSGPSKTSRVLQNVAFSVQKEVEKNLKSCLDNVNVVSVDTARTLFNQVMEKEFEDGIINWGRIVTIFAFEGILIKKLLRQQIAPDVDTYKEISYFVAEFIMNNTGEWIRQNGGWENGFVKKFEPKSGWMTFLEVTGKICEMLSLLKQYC
Summary of the method: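 Then FITC-Bid BH3 peptide (5.6 nM working solution) was added and incubated 4 h at room temperature. Ten concentrations in 10% DMSO. Fluorescence polarization read at ex 485/em 530 nm. IC50 from sigmoidal dose-response non-linear regression.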

[2] = molecular target: T1, Bcl-2-related protein A1; test: Inhibition of N-terminal FITC BH3 peptide binding to GST-tagged Bfl1 by time resolved-FRET assay
Summary of the method: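 10-point 2-fold dilution series in 10% final DMSO, in duplicate wells. FITC-Bid (5.6 nM) plus Tb-antibody (2.5 nM) was then added and incubated 4 h at room temperature. TR-FRET read at ex 340 nm, signal taken as the 520/490 nm emission ratio.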

CN1CCN(c2cc(O)n(-c3ccc(Cl)c(Cl)c3)c2O)CC1 [1-(3,4-dichlorophenyl)-3-(4-methylpiperazin-1-yl)pyrrolidine-2,5-dione]
IC50 [1]: > 10 µM | IC50 [2]: > 10 µM

Oc1c(Cl)c(N=Cc2ccccc2)c(O)n1-c1ccc(Cl)c(Cl)c1 [MLS-0067125.0001]
IC50 [1]: > 50 µM | IC50 [2]: > 50 µM
